Test [1] deals with HeLa. Description: Antiproliferative activity against human HeLa cells. Type of test: functional, cell-based. In a few lines:
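Cervical carcinoma cells plated at 10,000 cells/well in 48-well plates. Varied concentrations added after 24 h, then 3 days of incubation. Cells trypsinized and Coulter-counted. IC50 is the concentration giving 50% reduction of proliferation.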

Test [2] is filed under the species Bos taurus. Description: Inhibition of calf brain tubulin polymerization at 30 uM measured for 6000 secs by spectrophotometric method. In short, it runs like this: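 Calf brain tubulin, gel-filtered into GAB buffer (10 mM sodium phosphate, 1 mM EGTA, 25% glycerol, 0.1 mM GTP, pH 7.0) at 25 µM, degassed; compound at 30 µM. Assembly at 37 °C followed by absorbance at 350 nm up to 6000 s; DMSO and podophyllotoxin controls; normalized absorbance.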

The test system of test [3] is HMEC-1. Description: Antiproliferative activity against human HMEC1 cells. Type of test: cell-based. In a few lines:
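HMEC-1 microvascular endothelial cells plated at 20,000 cells/well in 48-well plates. 5-fold dilutions added after 24 h, then 4 days of growth. Cells trypsinized and counted by Coulter counter. IC50 is the concentration halving proliferation.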

The test system of test [4] is CCRF-CEM. Description: Antiproliferative activity against human CEM cells. In kind it is functional, cell-based. In a few lines: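 Suspension cells seeded at 60,000 cells/well in 96-well plates together with a range of compound concentrations. Grown 96 h, then counted by Coulter counter. IC50 taken as the concentration reducing proliferation by 50%.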
For a further test, the system named is L1210. Description: Antiproliferative activity against mouse L1210 cells after 96 hrs by coulter counting method. In kind it is functional, cell-based. The settings on record: L1210, 96 h. In a few lines: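 Suspension cells (CEM, L1210) seeded at 60,000 cells/well together with graded compound concentrations; grown 96 h, then counted by Coulter counter. IC50 = concentration reducing cell proliferation by 50%.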

The species entered for test [5] is Bos taurus. Description: Inhibition of R-PT binding to calf brain tubulin after 30 mins by fluorescence assay. In short, it runs like this:
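Competition assay: 0.2 µM R-PT premixed with 0.2 µM calf brain tubulin in GAB buffer, ligand at 0–70 µM; 30 min at 25 °C, fluorescence read at 456 nm (ex 374 nm). Binding constants derived from competition data; racemates tested.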

Test [6] has as its system HeLa. Description: Cell cycle arrest in human HeLa cells assessed as accumulation at G2/M phase at 0.1 uM after 24 hrs by propidium iodide staining based flow cytometry. In kind it is functional. In a few lines: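 HeLa in DMEM + 10% FBS, 125,000 cells/well; compound added after 24 h for 24 h. DNA stained with propidium iodide kit, analysed by flow cytometry within 3 h; debris/clumps gated out; sub-G1, G1, S, G2/M percentages from region markers.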
Background: A flow cytometer gives signals particle by particle.

Test [7] deals with HeLa. Description: Antiproliferative activity against human HeLa cells after 3 days by coulter counting method. Type of test: functional, cell-based. As to conditions: 72 h. In a few lines: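 HeLa seeded at 10,000 cells/well; various compound concentrations added 24 h later; after 3 days incubation cells trypsinized and counted by Coulter counter.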
The target in a further test is Tubulin (Homo sapiens) (UniProt P68371+Q9H4B7+P0DPH7+P68366+Q13509+Q71U36+P04350+Q3ZCM7+P07437+P68363+Q9BQE3+Q6PEY2+Q13885+Q9BVA1+Q9BUF5). Description: Inhibition of tubulin polymerization in human HeLa cells assessed as reduction in mitotic spindle formation by measuring aberrant multipolar spindle formation at 0.1 to 0.3 uM after 24 hrs by Hoechst 33342 staining based immunofluorescence microscopic method. In kind it is cell-based. In a few lines:
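HeLa seeded overnight on poly-L-lysine-coated slides, treated 24 h with compound or 0.1% DMSO. Fixed, permeabilized, stained with anti-β-tubulin (2 µg/ml) then Alexa Fluor 555 anti-mouse (4 µg/ml); nuclei with Hoechst 33342 (2 µg/ml); spindles imaged by fluorescence microscopy.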

The subject of test [8] is CCRF-CEM. Description: Antiproliferative activity against human CEM cells after 96 hrs by coulter counting method. Type of test: functional, cell-based. In a few lines:
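Suspension cells (CEM, L1210) seeded at 60,000 cells/well together with graded compound concentrations; grown 96 h, then counted by Coulter counter.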

The test system of test [9] is HMEC-1. Description: Antiproliferative activity against human HMEC1 cells after 4 days by coulter counting method. In kind it is cell-based. The settings on record: HMEC-1, 96 h. In short, it runs like this: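 HMEC-1 seeded at 20,000 cells/well; 5-fold compound dilutions added after 24 h; 4 days proliferation, trypsinized, Coulter counted.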

The source made the active and inactive calls. The calls are words filed in the database; no cut-off is given here.

This is an account of results in ChEMBL document CHEMBL4196032, “Conformational mimetics of the α-methyl chalcone TUB091 binding tubulin: Design, synthesis and antiproliferative activity” (Eur J Med Chem, 2018).

Usually IC50 stands for the point on the concentration scale where inhibition reaches its midpoint. Low readings indicate inhibition by little substance, high ones a need for much substance. Turning to `COc1ccc(/C=C(\C)C(=O)c2cc(OC)c3c(c2)OCO3)cc1N`, the 50% inhibitory concentration (IC50) is 0.0039 µM in the test on HeLa [1], 0.0023 µM in the test with HMEC-1 [3], 0.001 µM in the test with CCRF-CEM [4] and 0.001 µM in the test with L1210. Further, in the test listed under Bos taurus [2], the inhibition result is “Active”.

For the compound `COc1cc([C@@H]2c3cc4c(cc3[C@H](O)[C@H]3COC(=O)[C@H]23)OCO4)cc(OC)c1OC`, the inhibition entry in the test listed under Bos taurus [2] is “Active”.

`COc1ccc2c(c1N)CCC(C(=O)c1ccc(OC)c(OC)c1OC)C2` (racemic): the inhibition result in the test listed under Bos taurus [2] and on Tubulin (Homo sapiens) was “Active” throughout. The compound also gave a Kb in the test listed under Bos taurus [5] of 2.4 ×10⁶ /M. Moreover, the outcome in the test with HeLa [6] was Active. The IC50 in the test on HeLa [7] was found to be 0.03 µM; with L1210, 0.027 µM; in the test with CCRF-CEM [8], 0.022 µM; with HMEC-1 [9], 0.047 µM.

For `COc1ccc(C(=O)C2CCc3c(ccc(OC)c3[N+](=O)[O-])C2)c(OC)c1OC` (racemic), the inhibition entry in the test listed under Bos taurus [2] is “Active”. For the same compound, the IC50 in the test on HeLa [7] is 0.81 µM; in the test with L1210, 4.2 µM; with CCRF-CEM [8], 0.86 µM; in the test on HMEC-1 [9], 5.3 µM.

Take `COc1ccc2c(c1)CCC(C(=O)c1ccc(OC)c3c1OCO3)C2` (racemic): the IC50 is 88 µM in the test with HeLa [7], 160 µM with L1210, 39 µM in the test on CCRF-CEM [8] and 38 µM in the test with HMEC-1 [9].

As for `COc1ccc(C(=O)C2CCc3c(ccc(OC)c3N)C2)cc1OC` (racemic), the concentration for half-maximal inhibition (IC50) came to 23 µM in the test with HeLa [7], 52 µM in the test on L1210, 6.3 µM with CCRF-CEM [8] and 122 µM in the test on HMEC-1 [9].

As to `COc1ccc2c(c1)CCC(C(=O)c1ccc(OC)c(OC)c1)C2` (racemic), the inhibition result in the test listed under Bos taurus [2] is “inactive”. In addition, the IC50 was above 250 µM with HeLa [7], above 250 µM in the test on L1210, 221 µM in the test with CCRF-CEM [8] and above 250 µM with HMEC-1 [9].

As for `COc1ccc2c(c1)CCC(C(=O)c1ccc(OC)c(OC)c1O)C2` (racemic), the 50% inhibitory concentration (IC50) in the test with HeLa [7] was 40 µM; in the test with L1210, 75 µM; in the test on CCRF-CEM [8], 38 µM; in the test with HMEC-1 [9], at least 250 µM.

Consider `COc1cc2c(cc1N)CC(C(=O)c1ccc(OC)c(OC)c1OC)CC2` (racemic), for which the IC50 stood at 0.74 µM in the test on HeLa [7], 0.86 µM in the test on L1210, 0.48 µM in the test on CCRF-CEM [8] and 1.3 µM with HMEC-1 [9].

On to `COc1cc2c(cc1[N+](=O)[O-])CC(C(=O)c1ccc(OC)c(OC)c1OC)CC2` (racemic), for which the IC50 was above 250 µM in the test on HeLa [7], above 250 µM with L1210, above 250 µM with CCRF-CEM [8] and 199 µM with HMEC-1 [9].

As to `COc1ccc2c(c1)CCC(C(=O)c1ccc(OC)c(OC)c1OC)C2` (racemic), the inhibition entry in the test filed under Bos taurus [2] was “Active”. Besides, the IC50 in the test with HeLa [7] amounted to 0.4 µM; with L1210, 0.24 µM; in the test with CCRF-CEM [8], 0.17 µM; in the test on HMEC-1 [9], 1.2 µM.

In the case of `COc1ccc(/C=C\c2cc(OC)c(OC)c(OC)c2)cc1OP(=O)(O)O` [FOSBRETABULIN DISODIUM], the half-maximal inhibitory concentration (IC50) turned out to be 0.013 µM in the test with HeLa [7], 0.0021 µM in the test with L1210, 0.011 µM in the test with CCRF-CEM [8] and 0.0029 µM in the test with HMEC-1 [9].
